Consider 10 compounds from ChEMBL document CHEMBL1144415, “Identification of novel low molecular weight CXCR4 antagonists by structural tuning of cyclic tetrapeptide scaffolds” (J Med Chem, 2005).

Each structure is given as a SMILES string. Where only a bound is given, the exact number is not on record here.

For assay [1], the target named is T1, C-X-C chemokine receptor type 4 (Homo sapiens, UniProt P61073). Put plainly: Inhibition of [125I]SDF-1 binding to C-X-C chemokine receptor type 4 (CXCR4) expressed in CHO cells. It is filed as cell-based. In short, it runs like this:
(§1)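 Stable CXCR4-expressing CHO transfectants harvested with trypsin-EDTA, recovered 4 to 5 h in complete growth medium, washed in cold binding buffer (PBS with 2 mg/mL BSA). Cells at 1 × 10⁷ cells/mL incubated with 0.1 nM [¹²⁵I]-SDF-1 for 2 h on ice with agitation. Bound and free separated by centrifugation through oil cushion, gamma counting. IC50 from at least three independent experiments, mean with SD.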

The target of assay [2] is T1, C-X-C chemokine receptor type 4. Put plainly: Inhibition of [125I]SDF-1 binding to C-X-C chemokine receptor type 4 (CXCR4) expressed in CHO cells; range = 1-10 uM. It is filed as cell-based. In outline:
as §1

T1 sequence (P61073 whole entry): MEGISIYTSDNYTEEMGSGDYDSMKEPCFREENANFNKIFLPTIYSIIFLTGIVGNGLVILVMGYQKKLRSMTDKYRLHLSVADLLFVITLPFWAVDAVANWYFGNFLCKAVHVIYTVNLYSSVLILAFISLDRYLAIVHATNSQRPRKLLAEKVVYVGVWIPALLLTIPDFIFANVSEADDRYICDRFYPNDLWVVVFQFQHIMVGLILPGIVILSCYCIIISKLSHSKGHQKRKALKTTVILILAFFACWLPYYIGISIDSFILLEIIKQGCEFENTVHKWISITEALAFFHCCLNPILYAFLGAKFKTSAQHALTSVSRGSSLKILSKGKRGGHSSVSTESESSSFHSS

By IC50 is commonly meant the concentration needed to halve the response being measured. A high value points to a need for much substance. For `N=C(N)NCCC[C@@H]1NC(=O)[C@@H](CCC(N)=O)NC(=O)[C@@H](Cc2ccc(O)cc2)NC(=O)CNC(=O)[C@H](Cc2ccc3ccccc3c2)NC1=O`, the concentration for half-maximal inhibition (IC50) in assay [1] stood at 0.17 µM.

Compound `N=C(N)NCCC[C@H]1NC(=O)[C@@H](CCCN=C(N)N)NC(=O)[C@H](Cc2ccc(O)cc2)NC(=O)/C=C\[C@@H](Cc2ccc3ccccc3c2)NC1=O` showed an IC50 in assay [1] (cho) above 1 µM.

`CN1C(=O)[C@@H](NC(=O)CCN=C(N)N)CSSC[C@H](C(=O)NCCc2ccc(O)cc2)NC(=O)[C@H](Cc2ccc3ccccc3c2)NC(=O)[C@@H]1CCCN=C(N)N`: in assay [1], the IC50 is above 10 µM.

In assay [1], `N=C(N)NCCC[C@@H]1NC(=O)[C@@H]2CCCN2C(=O)[C@@H](Cc2ccc(O)cc2)NC(=O)CNC(=O)[C@H](Cc2ccc3ccccc3c2)NC1=O` showed an IC50 of 1.6 µM. `N=C(N)NCCC[C@@H]1NC(=O)[C@H]2CCCN2C(=O)[C@@H](Cc2ccc(O)cc2)NC(=O)CNC(=O)[C@H](Cc2ccc3ccccc3c2)NC1=O` registered an IC50 in assay [1] of 0.42 µM.

Take `N=C(N)NCCCN[C@H]1CSSC[C@H](C(=O)NCCc2ccc(O)cc2)NC(=O)[C@H](Cc2ccc3ccccc3c2)NC(=O)[C@H](CCCNC(=N)N)NC1=O`: in assay [1], the IC50 amounted to 1 µM. In assay [1] (cho), `N=C(N)NCCC[C@@H]1NC(=O)[C@H](Cc2ccc(O)cc2)NC(=O)/C=C\[C@@H](Cc2ccc3ccccc3c2)NC(=O)[C@@H](CCCNC(=N)N)NC1=O` came in with an IC50 above 1 µM. In assay [1], `N=C(N)NCCC[C@@H]1NC(=O)[C@@H](NC(=O)CCNC(=N)N)CSSC[C@H](C(=O)NCCc2ccc(O)cc2)NC(=O)[C@H](Cc2ccc3ccccc3c2)NC1=O` registered an IC50 of 0.53 µM. Same read-out and setting: the value for `N=C(N)NCCC[C@@H]1NC(=O)[C@@H](CCC(=O)O)NC(=O)[C@@H](Cc2ccc(O)cc2)NC(=O)CNC(=O)[C@H](Cc2ccc3ccccc3c2)NC1=O` was 0.61 µM.

`N=C(N)NCCC(=O)N[C@H]1C/C=C\C[C@H](C(=O)NCCc2ccc(O)cc2)NC(=O)[C@H](Cc2ccc3ccccc3c2)NC(=O)[C@H](CCCN=C(N)N)NC1=O`: the IC50 in assay [2] was 10 µM.
